# Experimental data: ChEMBL document CHEMBL5104210, “Discovery of antipsychotic loxapine derivatives against intracellular multidrug-resistant bacteria” (RSC Med Chem, 2022)
# Activity calls are given as the source filed them. The rule behind the calls is not given here.
# How the values were obtained:
# Salmonella typhimurium [1] = assay: Antibacterial activity against intracellular multidrug-resistant Salmonella typhimurium ATCC14028 infected in mouse RAW264.7 cells assessed as reduction in intracellular bacterial survival level by RFP staining based high-content image analysis; assay type: functional, organism-based, Salmonella enterica subsp. enterica serovar Typhimurium; conditions: Salmonella enterica, ATCC14028, RAW264.7
# Method in brief: (§1)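 RAW264.7 cells were seeded for 20 h, then infected for 1 h at MOI 50 with RFP-expressing bacteria (2 h subculture, OD600 0.6 ≈ 1×10^8 CFU/mL). Gentamicin 100 mg/L was given for 1 h, then compound plus 20 mg/L gentamicin for 24 h. Cells were stained with CellTracker Green, fixed, and stained with DAPI. Whole-well high-content imaging gave intracellular RFP intensity for EC50 and DAPI nuclei counts for CC50.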
# [2] = Cytotoxicity against mouse RAW264.7 cells assessed as reduction in number of cells by DAPI staining based high-content image analysis; assay type: toxicity, cell-based
# Method in brief: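 RAW264.7 seeded 20 h, infected 1 h with RFP-expressing S. Typhimurium (MOI 50), 100 mg/L gentamicin 1 h, then compound with 20 mg/L gentamicin 24 h. Cells stained with CellTracker Green, fixed in 3.7% formaldehyde, DAPI 0.2 mg/L. Whole-well high-content imaging at 10×; viable cells counted as DAPI-stained nuclei; CC50 calculated.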
# [3] = Selectivity ratio of CC50 for cytotoxicity against mouse RAW264.7 cells to EC50 for antibacterial activity against intracellular multidrug-resistant Salmonella typhimurium ATCC14028 infected in mouse RAW264.7 cells; assay type: toxicity, cell-based; conditions: read-out: Ratio CC50/EC50; method in brief: as §1
# [4] = target: D(2) dopamine receptor (Homo sapiens) (UniProt P14416); assay: Inhibition of isotope-labelled spiperone binding to recombinant dopamine D2 receptor (unknown origin)
# Method in brief: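 Human recombinant D2L receptor expressed in CHO cells (20 μg) incubated with increasing compound concentrations and 0.16 nM [3H]spiperone in Tris-HCl pH 7.4, 120 min at 25°C. Bound radioligand measured by filtration, washing and counting. Nonspecific binding defined with 10 μM haloperidol. Run as a contract service.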
# Salmonella typhimurium [5] = assay: Antibacterial activity against intracellular multidrug-resistant Salmonella typhimurium ATCC14028 infected in mouse RAW264.7 cells assessed as reduction in number of intracellular bacteria incubated for 24 hrs in presence of gentamycin by CFU assay; assay type: functional, organism-based, Salmonella enterica subsp. enterica serovar Typhimurium; conditions: Salmonella enterica, ATCC14028, RAW264.7, 24 h
# Method in brief: (§2)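 Bacteria were subcultured 1:100 from overnight LB cultures for 2 h at 37°C and resuspended in PBS to OD600 0.6. Host cells in 6-well plates were infected at MOI 25 for 1 h, treated with 100 mg/L gentamicin for 1 h, then given compound plus 20 mg/L gentamicin for 24 h. Cells were lysed in 0.1% Triton X-100, and lysates were serially diluted and plated on LB agar (37°C, 18 h) for CFU counts.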
# [6] = Cytotoxicity against mouse RAW264.7 cells assessed as reduction in cell viability measured after 24 hrs by MTT assay; assay type: toxicity, cell-based
# Method in brief: (§3)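 Cells were seeded and grown 20 h, then given test compound for 24 h. Media were DMEM + 10% heat-inactivated FBS (RAW264.7, J774.1, INT-407), RPMI 1640 + 10% FBS (THP-1) and McCoy's 5A + 10% FBS (HT-29, HCT-116), at 37°C and 5% CO2. MTT was added at 0.5 g/L for 1 h, formazan dissolved in DMSO, and A570 read. CC50 was calculated by curve fitting.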
# Salmonella typhimurium [7] = assay: Antibacterial activity against intracellular multidrug-resistant Salmonella typhimurium ATCC14028 infected in mouse J774.1 cells assessed as reduction in viability of intracellular bacteria incubated for 24 hrs in presence of gentamicin by CFU assay; assay type: functional, organism-based, Salmonella enterica subsp. enterica serovar Typhimurium; conditions: Salmonella enterica, ATCC14028, J774.1, 24 h; method in brief: as §2
# [8] = Cytotoxicity against mouse J774.1 cells assessed as reduction in cell viability in presence of gentamicin and measured after 24 hrs by MTT assay; assay type: toxicity, cell-based; method in brief: as §3
# Salmonella typhimurium [9] = assay: Antibacterial activity against intracellular multidrug-resistant Salmonella typhimurium ATCC14028 infected in human HT-29 cells assessed as reduction in viability of intracellular bacteria incubated for 24 hrs in presence of gentamicin by CFU assay; assay type: functional, organism-based, Salmonella enterica subsp. enterica serovar Typhimurium; conditions: Salmonella enterica, ATCC14028, HT-29, 24 h; method in brief: as §2
# [10] = Cytotoxicity against human HT-29 cells assessed as reduction in cell viability in presence of gentamicin and measured after 24 hrs by MTT assay; assay type: toxicity, cell-based; method in brief: as §3
# Salmonella typhimurium [11] = assay: Antibacterial activity against intracellular multidrug-resistant Salmonella typhimurium ATCC14028 infected in human HCT-116 cells assessed as reduction in viability of intracellular bacteria incubated for 24 hrs in presence of gentamicin by CFU assay; assay type: functional, organism-based, Salmonella enterica subsp. enterica serovar Typhimurium; conditions: Salmonella enterica, ATCC14028, HCT-116, 24 h; method in brief: as §2
# [12] = Cytotoxicity against human HCT-116 cells assessed as reduction in cell viability in presence of gentamicin and measured after 24 hrs by MTT assay; assay type: toxicity, cell-based; method in brief: as §3
# Salmonella typhimurium [13] = assay: Antibacterial activity against intracellular multidrug-resistant Salmonella typhimurium ATCC14028 infected in human Intestine 407 cells assessed as reduction in viability of intracellular bacteria incubated for 24 hrs in presence of gentamicin by CFU assay; assay type: functional, organism-based, Salmonella enterica subsp. enterica serovar Typhimurium; conditions: Salmonella enterica, ATCC14028, Intestine 407, 24 h; method in brief: as §2
# [14] = Cytotoxicity against human Intestine 407 cells assessed as reduction in cell viability in presence of gentamicin and measured after 24 hrs by MTT assay; assay type: toxicity, cell-based; method in brief: as §3
# Salmonella typhimurium [15] = assay: Antibacterial activity against intracellular multidrug-resistant Salmonella typhimurium ATCC14028 infected in human monocytic THP-1 cells assessed as reduction in viability of intracellular bacteria incubated for 24 hrs in presence of gentamicin by CFU assay; assay type: functional, organism-based, Salmonella enterica subsp. enterica serovar Typhimurium; conditions: Salmonella enterica, ATCC14028, THP-1, 24 h; method in brief: as §2
# [16] = Cytotoxicity against human monocytic THP-1 cells assessed as reduction in cell viability in presence of gentamicin and measured after 24 hrs by MTT assay; assay type: toxicity, cell-based; method in brief: as §3
# Salmonella typhimurium [17] = assay: Antibacterial activity against intracellular multidrug-resistant Salmonella typhimurium ATCC14028 infected in PMA induced human macrophagic THP-1 cells assessed as reduction in viability of intracellular bacteria incubated for 24 hrs in presence of gentamicin by CFU assay; assay type: functional, organism-based, Salmonella enterica subsp. enterica serovar Typhimurium; conditions: Salmonella enterica, ATCC14028, THP-1, 24 h; method in brief: as §2
# [18] = Cytotoxicity against PMA induced human macrophagic THP-1 cells assessed as reduction in cell viability in presence of gentamicin and measured after 24 hrs by MTT assay; assay type: toxicity, cell-based; conditions: PMA induced macrophagic THP-1 cells; method in brief: as §3
# Salmonella typhimurium [19] = assay: Antibacterial activity against intracellular multidrug-resistant clinical isolate Salmonella typhimurium CGC18 infected in mouse RAW264.7 cells assessed as reduction in number of intracellular bacteria incubated for 24 hrs in presence of gentamycin by CFU assay; assay type: functional, organism-based, Salmonella enterica subsp. enterica serovar Typhimurium; conditions: Salmonella enterica, CGC18, RAW264.7, 24 h; method in brief: as §2
# Salmonella typhimurium [20] = assay: Antibacterial activity against intracellular ciprofloxacin-resistant Salmonella typhimurium NL10 infected in mouse RAW264.7 cells assessed as reduction in number of intracellular bacteria incubated for 24 hrs in presence of gentamycin by CFU assay; assay type: functional, organism-based, Salmonella enterica subsp. enterica serovar Typhimurium; conditions: Salmonella enterica, NL10, RAW264.7, 24 h; method in brief: as §2
# Salmonella typhi = assay: Antibacterial activity against Salmonella typhi infected in mouse RAW264.7 cells assessed as reduction in number of viable intracellular bacteria incubated for 24 hrs by CFU assay; assay type: functional, organism-based, Salmonella enterica subsp. enterica serovar Typhi; conditions: Salmonella enterica, RAW264.7, 24 h; method in brief: as §2
# Yersinia enterocolitica = assay: Antibacterial activity against Yersinia enterocolitica infected in mouse RAW264.7 cells assessed as reduction in number of viable intracellular bacteria incubated for 24 hrs by CFU assay; assay type: functional, organism-based; conditions: RAW264.7, 24 h
# Method in brief: (§4)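 RAW264.7 macrophages in DMEM + 10% heat-inactivated FBS infected 1 h at MOI 25 with bacteria (overnight LB culture diluted 1:100, grown 2 h at 37°C, resuspended in PBS to OD600 0.6). Washed, 100 mg/L gentamicin 1 h, then compound plus 20 mg/L gentamicin for 24 h. Lysed in 0.1% Triton X-100/PBS 10 min at 37°C, lysates serially diluted onto LB agar, colonies counted after 18 h at 37°C.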
# Listeria monocytogenes = assay: Antibacterial activity against Listeria monocytogenes infected in mouse RAW264.7 cells assessed as reduction in number of viable intracellular bacteria incubated for 24 hrs by CFU assay; assay type: functional, organism-based; conditions: RAW264.7, 24 h; method in brief: as §4
# Staphylococcus aureus = assay: Antibacterial activity against methicillin-resistant Staphylococcus aureus USA 300 infected in mouse RAW264.7 cells assessed as reduction in number of viable intracellular bacteria incubated for 24 hrs by CFU assay; assay type: functional, organism-based; conditions: USA 300, RAW264.7, 24 h; method in brief: as §2
# D(2) dopamine receptor (Homo sapiens), sequence (P14416 whole entry): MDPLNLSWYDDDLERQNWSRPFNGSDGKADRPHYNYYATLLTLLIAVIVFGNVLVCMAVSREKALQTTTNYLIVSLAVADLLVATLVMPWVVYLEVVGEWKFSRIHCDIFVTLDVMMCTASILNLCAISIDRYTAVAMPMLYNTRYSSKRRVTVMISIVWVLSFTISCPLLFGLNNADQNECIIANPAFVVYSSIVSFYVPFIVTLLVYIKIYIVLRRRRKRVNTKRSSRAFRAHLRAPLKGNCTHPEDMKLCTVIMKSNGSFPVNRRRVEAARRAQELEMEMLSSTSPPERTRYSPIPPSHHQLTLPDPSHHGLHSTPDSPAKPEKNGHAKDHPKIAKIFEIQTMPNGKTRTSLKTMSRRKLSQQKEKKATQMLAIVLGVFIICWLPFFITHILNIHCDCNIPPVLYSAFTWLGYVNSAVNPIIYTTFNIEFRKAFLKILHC
Compound,EC50 (Salmonella typhimurium [1]) [µM],CC50 [2] [µM],selectivity ratio [3],also measured
Oc1ccc(CCNC2=Nc3ccccc3Oc3ccc(Cl)cc32)cc1,33.5,52.1,1.6,
Clc1ccc2c(c1)C(N1CCNCC1)=Nc1ccccc1O2 [AMOXAPINE],7.25,107,14.8,inhibition [4]: Active
O=C(O)c1cn(C2CC2)c2cc(N3CCNCC3)c(F)cc2c1=O [CIPROFLOXACIN],0.15,,,
CC(C)CCNC1=Nc2ccccc2Oc2ccc(Cl)cc21,55.1,70.1,1.3,
NCC(=O)Nc1ccc(-n2nc(C(F)(F)F)cc2-c2ccc3c(ccc4ccccc43)c2)cc1 [AR-12],,7.7,,
CCC(CC)NC1=Nc2ccccc2Oc2ccc(Cl)cc21,28.5,72.8,2.6,
Clc1ccc2c(c1)C(NCc1ccccc1)=Nc1ccccc1O2,19.7,60.8,3.1,
Clc1ccc2c(c1)C(NCC1CC1)=Nc1ccccc1O2,44,80.3,1.8,
Clc1ccc(CCNC2=Nc3ccccc3Oc3ccc(Cl)cc32)cc1,53.5,> 90,> 1.7,
Clc1ccc2c(c1)C(NCCc1ccncc1)=Nc1ccccc1O2,18.5,51.1,2.8,
Clc1ccc2c(c1)C(NCCN1CCNCC1)=Nc1ccccc1O2,0.39,23.4,60,EC50 (Salmonella typhimurium [5]): 0.24 µM; CC50 at 24 h [6]: 20.7 µM; EC50 (Salmonella typhimurium [7]): 0.22 µM; CC50 at 24 h [8]: 15.4 µM; EC50 (Salmonella typhimurium [9]): 4.05 µM; CC50 at 24 h [10]: 32.5 µM; EC50 (Salmonella typhimurium [11]): 2.47 µM; CC50 at 24 h [12]: 41 µM; EC50 (Salmonella typhimurium [13]): 3 µM; CC50 at 24 h [14]: 40.5 µM; EC50 (Salmonella typhimurium [15]): 1.78 µM; CC50 at 24 h [16]: 28.4 µM; EC50 (Salmonella typhimurium [17]): 0.22 µM; CC50 at 24 h [18]: 30.3 µM; EC50 (Salmonella typhimurium [19]): 0.63 µM; EC50 (Salmonella typhimurium [20]): 0.64 µM; EC50 (Salmonella typhi): 0.28 µM; EC50 (Yersinia enterocolitica): 0.83 µM; EC50 (Listeria monocytogenes): 1.51 µM; EC50 (Staphylococcus aureus): 1.73 µM
O=C1CCCN1CCCNC1=Nc2ccccc2Oc2ccc(Cl)cc21,> 90,> 90,,
O=C(CNC1=Nc2ccccc2Oc2ccc(Cl)cc21)N1CCCC1,> 90,> 90,,
CN(C)CCNC1=Nc2ccccc2Oc2ccc(Cl)cc21,3.65,34.6,9.5,
Fc1ccc(CCNC2=Nc3ccccc3Oc3ccc(Cl)cc32)cc1,45.2,> 90,> 2,
Clc1ccc2c(c1)C(NCCN1CCCCC1)=Nc1ccccc1O2,4.34,22.2,5.1,
Clc1ccc2c(c1)C(NCCc1ccccc1)=Nc1ccccc1O2,21.2,56.3,2.7,
Clc1ccc2c(c1)C(NCCCN1CCCCC1)=Nc1ccccc1O2,1.12,19.6,17.5,
Clc1ccc2c(c1)C(NCCN1CCOCC1)=Nc1ccccc1O2,32,84.7,2.6,
Clc1ccc2c(c1)C(NCCc1cccnc1)=Nc1ccccc1O2,38.2,74,1.9,
Clc1ccc2c(c1)C(NCCCN1CCCC1)=Nc1ccccc1O2,1.12,16.3,14.6,
Clc1ccc2c(c1)C(NCCc1ccc(Cl)c(Cl)c1)=Nc1ccccc1O2,31.1,82.7,2.7,
Clc1ccc2c(c1)C(NCCN1CCCC1)=Nc1ccccc1O2,4.89,26.6,5.4,
CCCNC1=Nc2ccccc2Oc2ccc(Cl)cc21,56,112,2,
CCCCCNC1=Nc2ccccc2Oc2ccc(Cl)cc21,54.1,72.7,1.3,
CN1CCCC1CCNC1=Nc2ccccc2Oc2ccc(Cl)cc21 (stereo not drawn),1.22,23,18.9,
